Reference: ChEMBL document CHEMBL1140709, “Design, synthesis, and biological evaluation of (E)-styrylbenzylsulfones as novel anticancer agents” (J Med Chem, 2008)

Columns and labels:
Assay type in all cases: functional, cell-based
DLD-1 = assay: Antitumor activity against human DLD1 cells by trypan blue exclusion assay
Procedure, shortened: (§1)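 Tumour cells were grown in DMEM or RPMI with 10% fetal bovine serum and 1 unit/mL penicillin-streptomycin. They were seeded in six-well dishes at 1.0 × 10⁵ cells/mL/well, and compound was added 24 h later over a range of concentrations. After 96 h of exposure, viable cells in duplicate wells were counted by trypan blue exclusion.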

BT-20 = assay: Antitumor activity against human BT20 cells by trypan blue exclusion assay; procedure, shortened: as §1
[1] = Antitumor activity against human H157 cells by trypan blue exclusion assay; settings: NCI-H157; procedure, shortened: as §1
DU-145 = assay: Antitumor activity against AR-negative human DU145 cells by trypan blue exclusion assay; procedure, shortened: as §1

Row | SMILES | IC50 (DLD-1) [µM] | IC50 (BT-20) [µM] | IC50 [1] [µM] | IC50 (DU-145) [µM]
1 | COc1ccc(CS(=O)(=O)/C=C/c2ccccc2OC)cc1 | 7.5 | 5 | 5 | 3.5
2 | COc1ccc(CS(=O)(=O)/C=C/c2c(OC)cc(F)cc2OC)cc1 | 0.75 | 0.75 | 0.5 | 0.5
3 | COc1ccc(CS(=O)(=O)/C=C/c2ccc(OC)c(OC)c2OC)cc1 | > 20 | > 20 | > 20 | > 20
4 | COc1cc(OC)c(/C=C/S(=O)(=O)Cc2ccc(OC(F)(F)F)cc2)c(OC)c1 | 4 | 3 | 6 | 4
5 | COc1cc(OC)c(/C=C/S(=O)(=O)Cc2ccc(Cl)cc2)c(OC)c1 | 15 | 10 | 15 | 7.5
6 | COc1ccc(CS(=O)(=O)/C=C/c2ccc(OC)cc2OC)cc1 | > 20 | > 20 | > 20 | > 20
7 | COc1ccc(CS(=O)(=O)/C=C/c2ccc([N+](=O)[O-])cc2)cc1 | 5 | 5 | 7.5 | 7.5
8 | COc1ccc(CS(=O)(=O)/C=C/c2c(C)cccc2C)cc1 | > 20 | > 20 | > 20 | > 20
9 | COc1cc(OC)c(/C=C/S(=O)(=O)Cc2ccc(C#N)cc2)c(OC)c1 | 20 | 12.5 | 15 | 7.5
10 | COc1ccc(CS(=O)(=O)/C=C/c2ccc(N)cc2)cc1 | > 20 | > 20 | > 20 | > 20
11 | COc1ccc(CS(=O)(=O)/C=C/c2cc(OC)cc(OC)c2)cc1 | > 20 | > 20 | > 20 | > 20
12 | COc1ccc(CS(=O)(=O)/C=C/c2cc(OC)ccc2OC)cc1 | > 20 | > 20 | > 20 | > 20
13 | COc1ccc(CS(=O)(=O)/C=C/c2c(OC)cc(O)cc2OC)cc1O | 0.5 | 0.25 | 0.5 | 0.5
14 | COc1cc(OC)c(/C=C/S(=O)(=O)Cc2ccc(O)cc2)c(OC)c1 | 20 | 15 | 20 | 7.5
15 | COc1cc(OC)c(/C=C/S(=O)(=O)Cc2cc(OC)c(OC)c(OC)c2)c(OC)c1 | > 20 | > 20 | > 20 | > 20
16 | COc1ccc(CS(=O)(=O)/C=C/c2c(OC)cccc2OC)cc1 | 0.7 | 0.4 | 0.7 | 0.25
17 | COc1cc(OC)c(/C=C/S(=O)(=O)Cc2ccc(C(=O)O)cc2)c(OC)c1 | 15 | 15 | 17.5 | 10
18 | COc1ccc(CS(=O)(=O)/C=C/c2c(C)cc(C)cc2C)cc1 | > 20 | > 20 | > 20 | > 20
19 | COc1ccc(CS(=O)(=O)/C=C/c2ccc(OC)c(OC)c2)cc1 | > 20 | > 20 | > 20 | > 20
20 | COc1ccc(CS(=O)(=O)/C=C/c2ccc(F)cc2)cc1 | 2 | 1.5 | 2.5 | 1.25
21 | COc1ccc(CS(=O)(=O)/C=C/c2c(OC)cc(O)cc2OC)cc1 | > 20 | > 20 | > 20 | > 20
22 | COc1cc(OC)c(/C=C/S(=O)(=O)Cc2ccc([N+](=O)[O-])cc2)c(OC)c1 | 15 | 15 | 20 | 15
23 | COc1ccc(/C=C/S(=O)(=O)Cc2ccc(OC)cc2)cc1 | > 20 | > 20 | > 20 | > 20
24 | COc1ccc(CS(=O)(=O)/C=C/c2ccc(C)cc2C)cc1 | 15 | 15 | 15 | 12
